Experiment: Toxicity liver stage against HepG2, at 10uM
Type: cell-based
Parameters: test concentration 10 uM, cell line HepG2-A16-CD81EGFP
Settings: human, HepG2-A16-CD81EGFP cells; read-out: INHIBITION
How it was run: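 Uninfected HepG2-A16-CD81EGFP cells, 3 × 10^3 per well, 1536-well, plated on prespotted compound at 10 μM final, parasite-free screening media added to match infected plates; puromycin 10 μM positive, DMSO 0.5% negative; run in parallel with 48 h PbLuc assay at 37 °C, 5% CO2; viability by CellTiter-Glo luminescence, normalized to controls.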

Row | SMILES | cytotoxicity at 10 µM [%]
1 | O=C(Nc1ccc(F)c(Br)c1)N1CCCC1 | 2.32
2 | O=C(NC[C@H]1OC[C@@H](NC2COC2)[C@@H]1O)Nc1ccccc1 | 4.43
3 | CC[C@H]1CN(C(=O)c2cccnc2)CC[C@H]1CC(=O)NC1CC1 | 4.18
4 | COC(=O)[C@@H]1CN(C(=O)NC(C)C)CCN1S(=O)(=O)c1ccccc1 | 2.17
5 | CSc1ccc(C(=O)N2CC(=O)N(CC3CC3)CC(O)C2)cc1 (stereo unspecified) | 0.174
6 | COc1ccc2c(ccn2CCC(=O)Nc2ccc(C(N)=O)cc2)c1 | 6.1
7 | Cc1cc(N2CCOCC2)nc(N(C)CCO)c1C#N | 2.17
8 | COc1cn(CC(=O)N2CCC(c3ccccc3)CC2)c(C)cc1=O | 1.11
9 | O=C(NC1CCN(c2ccc(-c3ccccc3F)nn2)C1)c1ccc[nH]1 (stereo unspecified) | 7.4
10 | Cc1csc(C(=O)N2CCC(S(C)(=O)=O)C2)c1 (stereo unspecified) | -5.21
11 | CC(C)NC(=O)N1CCOC2(CNC2)C1 | -0.479
12 | Cc1ccc(CN2CC3(CCN(S(=O)(=O)c4ccccc4)C3)C2)o1 | -2.3
13 | O=C([C@H]1CCCO1)N1CCC2(CCCN(CCOc3ccccc3)C2)C1 (stereo partly specified) | -3.25
14 | O=C(N[C@@H]1CN(c2ncccn2)[C@@H]2CCCO[C@@H]21)c1cscn1 | -142
15 | COCCC(=O)N1CC2(CCN(c3ccccc3)C2)C1 | 10.3
16 | CC(=O)N1CCO[C@@H]2CN(C(=O)c3ccccc3)CC[C@@H]2C1 | 5.29
17 | O=C(CO)N1CCCn2nnc(Cn3cccn3)c2C1 | 6.59
18 | COc1ccc2c(ccn2CCC(=O)/N=c2\[nH]nc(C3CCCO3)s2)c1 (stereo unspecified) | -8.07
19 | O=C(NCCC1=CCCCC1)C1CCN(c2ccc3nncn3n2)CC1 | -2.96
20 | CCCc1nc(N2CCC(C)CC2)c2c(n1)c(C)nn2CC | 1.64
21 | CS(=O)(=O)N1CCCC(c2cccc(-c3ccccc3F)n2)C1 (stereo unspecified) | -3.81
22 | CC(=O)N1CC(c2ccnc(Nc3nccs3)n2)C1 | 3.23
23 | CC(=O)N1CCOCC(Cc2ccc3c(ccn3C(C)=O)c2)C1 (stereo unspecified) | 1.64

Row | SMILES | cytotoxicity at 10 µM [%]
24 | CC(=O)N1C[C@H](c2cc(O)nc(C)n2)[C@@H](c2ccccc2F)C1 | 1.65
25 | Oc1nc(C2CC2)nc2c1nnn2C1CCN(Cc2ccoc2)CC1 | 6.01
26 | Cn1cnc2ccc(NC(=O)CC3CCN(C4CCCCC4)CC3)cc21 | 25.9
27 | CCn1cc(C(=O)N(C)[C@@H]2CC[C@@H](N3CCCC3)[C@@H]2O)c(C)n1 | 5.92
28 | Cc1nc(C)n(CC(=O)N2CCCC(c3cc4ccccc4cn3)C2)n1 (stereo unspecified) | -22.1
29 | Cc1cc(C)nc(N2CCC(CNC(=O)c3ccccn3)CC2)n1 | -18.9
30 | CCc1nnc(Nc2cccc(C3CCN(C)CC3)n2)s1 | -28.6
31 | O=C(c1ccncc1)N1CCCC(c2ncncc2-c2ccncc2)C1 (stereo unspecified) | -17.2
32 | CNc1cc(N2CCC(O)(CNC(=O)c3ccc(C)nc3)C2)ncn1 (stereo unspecified) | -25.3
33 | CC(C)CN1CCC(C(=O)NCCNC(=O)c2ccccc2)CC1 | 1.22
34 | CCc1cccc(CC(=O)NC2CCN(C(=O)NC(C)(C)C)CC2)c1 | -4.73
35 | Cc1ccc(S(N)(=O)=O)cc1C(=O)NC1CCCC1 | 1.86
36 | CCc1nnc(SCC(=O)Nc2cc(C(C)(C)C)nn2C)[nH]1 | 7.28
37 | O=C1COc2cc(S(=O)(=O)NCCC3=CCCCC3)c(Br)cc2N1 | 15.7
38 | O=C(CCNc1ncccn1)NCCc1ccc(Cl)s1 | -3.91
39 | O=C(NC1CCCCNC1=O)c1cc2ccccc2[nH]c1=O (stereo unspecified) | -6.08
40 | CCN(Cc1ccco1)C(=O)NCc1nnc2n1CCCCC2 | -4.73
41 | CC1CCN(CCNC(=O)C2CCN(C(=O)C(C)(C)C)CC2)CC1 | 6.81
42 | CCOC(C)C(=O)N1CCN(S(C)(=O)=O)CC1 (stereo unspecified) | -5.35
43 | O=C(NS(=O)(=O)c1c(Cl)cccc1Cl)c1cccc2c1OCCO2 | 0.582
44 | Cc1cnn(CCNCC(O)c2ccc(S(C)(=O)=O)cc2)c1 (stereo unspecified) | 1.1
45 | O=C(Nc1nncs1)c1ccc(-n2cnnn2)cc1 | 5.25
46 | N#Cc1cccc(Cl)c1NCCCc1nc(=O)[nH][nH]1 | 24.2

Row | SMILES | cytotoxicity at 10 µM [%]
47 | O=C(Cc1cnn(-c2ccccc2)n1)NC(C1CC1)C1CC1 | -9.66
48 | Cc1cccc(N2N=C(C(=O)NC(C)CCc3ccco3)CCC2=O)c1 (stereo unspecified) | -10.1
49 | CC(C)CCN(C(=O)c1cccc(NC(N)=O)c1)C1CC1 | -6.46
50 | CC(SCCS(C)(=O)=O)c1nc(Cc2ccc(F)cc2)no1 (stereo unspecified) | 4.6
51 | CCOC(=O)C(CO)NC(=O)CCc1cccc(OC2CCCC2)c1 (stereo unspecified) | -7.08
52 | COCCC(Cc1cccc(Br)c1)C(=O)NCC(N)=O (stereo unspecified) | 9.74
53 | CC(C)N(Cc1ccccn1)C(=O)CN(C)C(=O)c1cccs1 | 2.31
54 | CC(C)c1nc(C2CCCN2CCOCC2CC2)no1 (stereo unspecified) | 1.8
55 | Cc1csc(N2CCCN(Cc3ccn(C)c(=O)c3)CC2)n1 | 12.8
56 | CSC(CNS(C)(=O)=O)c1cccc(Cl)c1 (stereo unspecified) | 6.27
57 | O=S(=O)(C1CC1)N1CCc2c(CN3CCOCC3)cncc2C1 | -0.514
58 | c1cnc(N2CCc3onc(CN4CCOCC4)c3C2)cn1 | 14.1
59 | CC(=O)N1CCC2(CC1)CN(C(C)C)c1ccc(F)cc12 | -110
60 | Cc1nc(CN2CCCCC2CCc2ccc(O)cc2)co1 (stereo unspecified) | 2.72
61 | CCN(CC)C(=O)C1CCC(=O)N(CCc2cccc(F)c2)C1 (stereo unspecified) | -4.92
62 | c1ccc(Cc2noc(-c3ccc(NCC4COCCO4)nc3)n2)cc1 (stereo unspecified) | 6.42
63 | CC(C)c1nccc(C2CC(=O)Nc3n[nH]c(C4CCC4)c32)n1 (stereo unspecified) | -14.6
64 | Cc1ccccc1N1CCN(C(=O)c2cnn(C(C)C)c2)C(C)C1 (stereo unspecified) | 1.48
65 | COc1ccc(CN2C[C@@H](CN(C)CCO)[C@@H](CO)C2)cc1Cl | -5.88
66 | Cc1cc(CNC(=O)c2ccc(C(C)N3CCCCC3)o2)[nH]n1 (stereo unspecified) | -12.6
67 | Cc1nccn1CCC1CCN(C2CCC3(CCNCC3)CC2)CC1 | -1.43
68 | CN(Cc1nc(CC2CC2)no1)CC1Cc2ccccc2O1 (stereo unspecified) | -2.53
69 | COCC1CCCCN1Cc1nc(-c2ccoc2)oc1C (stereo unspecified) | 1.93

Row | SMILES | cytotoxicity at 10 µM [%]
70 | COCc1cc(NCc2ccccc2OC)ncn1 | 7.69
71 | Cc1cc2[nH]c(=O)oc2cc1S(=O)(=O)N1CCC(N2CCCC2=O)CC1 | 1.54
72 | COc1cccc(C(=O)N(C)C(C)c2c(C)n[nH]c2C)c1OC (stereo unspecified) | -2.8
73 | CC(C)c1nc(CN(C)C(=O)CCNC(=O)c2ccccc2F)no1 | 4.66
74 | CCn1ncnc1C(C)NC(=O)COc1ccc(Cl)cc1Cl (stereo unspecified) | 2.8
75 | CCC(C(=O)NCc1ccccn1)N(c1cccc(C)c1)S(C)(=O)=O (stereo unspecified) | 0.383
76 | CCc1nccn1C1CCCN(C(=O)c2ccc(OC)c(OC)c2)C1 (stereo unspecified) | -20.6
77 | Cc1cnn(C2CCCN(C(=O)c3ccc(O)nc3)C2)c1 (stereo unspecified) | -2.78
78 | CC(C)OCCCNC(=O)CN1C=Nc2ccccc2S1(=O)=O | -5.44
79 | Cc1cnn(CC2CCCN2C(=O)c2c(C)noc2C)c1 (stereo unspecified) | -6.02
80 | Cc1nnc(NC(=O)CN(C)C2CCCN(c3cccnn3)C2)s1 (stereo unspecified) | -5.64
81 | CC(C)c1nnc2n1CCN(C(=O)CN(C)Cc1ccccc1)C2 | -5.17
82 | COc1cccc(CNCc2c(C(C)C)nn(C)c2N(C)C)c1 | -7.36
83 | Cc1cc(C)n(CC2CN(Cc3ccccn3)CCO2)n1 (stereo unspecified) | -3.89
84 | Cc1ccc(C(=O)NCc2cccnc2N(C)C)o1 | -6.86
85 | Cc1cscc1C(=O)N1CCCC1CC(=O)c1cnn(C)c1 (stereo unspecified) | -3.4
86 | CN(Cc1cc(-c2ccccc2)no1)C1CCCN(c2cccnn2)C1 (stereo unspecified) | -10.2
87 | COCC(=O)N1CCN(Cc2coc(-c3cccc(F)c3)n2)CC1 | -7.16
88 | Cn1cc(C2CCCN2C(=O)c2ccc(Br)o2)cn1 (stereo unspecified) | -3.32
89 | Cc1cc(C)n(C2CCCN(C(=O)COCC(F)(F)F)C2)n1 (stereo unspecified) | -4.3
90 | CC(=O)N(Cc1ncc(C)o1)C1CCN(CCCc2cnn(C)c2)C1 (stereo unspecified) | 8.11
91 | CN(C)CC1CN(c2ncnc3[nH]ccc23)CCO1 (stereo unspecified) | 0.89
92 | Cc1nn(C)c(C)c1C1CCCN1Cc1nc(C)c2ccccc2n1 (stereo unspecified) | -3.9

Row | SMILES | cytotoxicity at 10 µM [%]
93 | O=C(CC1CCCCC1)N1CCN(C(=O)NCc2ccccn2)CC1 | -4.02
94 | Cc1cc(C)n(CC2CCCCN2Cc2cscn2)n1 (stereo unspecified) | 1.78
95 | Cc1nc2cc(-c3nccn3C)nn2c(N2CCC(O)CC2)c1C | -3.31
96 | CN(C)C(=O)N1Cc2ccccc2C2(CCNCC2)C1 | 1.26
97 | N#Cc1ccc(N2CCC3(CCCN(c4ccccn4)C3)C2)nc1 (stereo unspecified) | 15.6
98 | Fc1cccnc1N1CCOCC2(CCCN(c3nncs3)C2)C1 (stereo unspecified) | 3.44
99 | COc1ncccc1CN1C[C@@H]2COC[C@]2(COCC2CC2)C1 | 5.37
100 | Cc1cnc2n1CCN(C)C21CCN(CC2CC2)CC1 | 7.34
101 | CCN1CCC2(CC1)CC(NC(=O)N(C)C)c1cc(C)ccc12 (stereo unspecified) | -13.1
102 | O=C(c1ccco1)N1CCN2C[C@H](OCc3cccnc3)C[C@H]2C1 | -77
103 | O=C1NC2(CCN(Cc3ccsc3)CC2)CC1c1ccncc1 (stereo unspecified) | 4.93
104 | CN(C)[C@@H]1CN(C(=O)Cc2ccsc2)[C@@H]2CCCO[C@H]12 | 3.08
105 | O=C1COC2(COCCN(Cc3ccsc3)C2)CN1c1ccoc1 (stereo unspecified) | -73.5
106 | O=C1[C@@H]2CCN(Cc3ccoc3)C[C@@H]2OCCN1Cc1cccnc1 | -0.671
107 | CCN1CCOCC2(CCCN(C(=O)c3conc3C)C2)C1 (stereo unspecified) | 2.82
108 | CCOCC(=O)N1CCC2(CC1)COCCN2CCOC | 8.37
109 | COCCOCC1(CNCc2cccc(OC)c2)C[C@@H](O)[C@@H](O)C1 (stereo partly specified) | 0.994
110 | CN(C)C(=O)N1C[C@H]2CC[C@@H](C1)N(C(=O)c1c(Cl)cccc1Cl)C2 | 7.2
111 | O=C1CCCC2=Nc3nonc3NC(c3ccccc3Cl)C12 (stereo unspecified) | 18.5

— ChEMBL document CHEMBL4513216, “Probing the Open Global Health Chemical Diversity Library for Multistage-Active Starting Points for Next-Generation Antimalarials” (ACS Infect Dis, 2020)
